From ChEMBL document CHEMBL2176865, “Discovery of diarylhydantoins as new selective androgen receptor modulators” (J Med Chem, 2012)

Experiments:
[1] = tested on: Rattus norvegicus; test: Anabolic activity in ORX rat model assessed as levator ani muscle weight at 30 mg/kg, po administered 4 days relative to sham-treated control; type: functional
How it was run: (§1)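 Young (immature) rats castrated, left untreated one week, then dosed daily for four days (test agents orally; testosterone propionate subcutaneously). Untreated ORX and sham-operated rats as controls. Levator ani (anabolic) and ventral prostate (androgenic) weights normalised to body weight; activity % = (W/BW treated − W/BW ORX)/(W/BW sham − W/BW ORX) × 100; A50 = dose giving 50% activity.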

[2] = tested on: Rattus norvegicus; test: Androgenic activity in ORX rat model assessed as ventral prostate weight at 30 mg/kg, po administered 4 days relative to sham-treated control; type: functional, Prostate gland; how it was run: as §1
[3] = tested on: Rattus norvegicus; test: Androgenic activity in ORX rat model assessed as ventral prostate weight at 1 mg/kg, sc administered 4 days relative to sham-treated control; type: functional, Prostate gland; conditions: route subcutaneous; how it was run: as §1
[4] = tested on: Rattus norvegicus; test: Androgenic activity in sc dosed ORX rat model assessed as dose required to induce 50% effect on ventral prostate weight administered 4 days; type: functional, Prostate gland; how it was run: as §1
[5] = tested on: Rattus norvegicus; test: Anabolic activity in sc dosed ORX rat model assessed as maximum effect on levator ani muscle weight administered 4 days relative to sham-treated control; type: functional; how it was run: as §1
[6] = tested on: Rattus norvegicus; test: Androgenic activity in sc dosed ORX rat model assessed as maximum effect on ventral prostate weight administered 4 days relative to sham-treated control; type: functional, Prostate gland; how it was run: as §1
[7] = tested on: Rattus norvegicus; test: Anabolic activity in ORX rat model assessed as levator ani muscle weight at 1 mg/kg, sc administered 4 days relative to sham-treated control; type: functional; conditions: route subcutaneous; how it was run: as §1
[8] = tested on: Rattus norvegicus; test: Anabolic activity in sc dosed ORX rat model assessed as dose required to induce 50% effect on levator ani muscle weight administered 4 days; type: functional; how it was run: as §1

Structure (SMILES)	Activity [1]	Activity [2]	other results
C#CCN1C(=O)N(c2ccc(C#N)c(C(F)(F)F)c2)C(=O)C1(C)c1ccc(O)cc1 (racemic)	95%	19%	
CN1C(=O)N(c2ccc(Cl)c(Cl)c2)C(=O)C1(C)c1ccc(O)cc1 (racemic)	12%	0%	
CN1C(=O)N(c2ccc(C#N)c(C(F)(F)F)c2)C(=O)C1(C)c1ccc(O)cc1 (racemic)	84%	14%	
COc1cc(N2C(=O)N(C)C(C)(c3ccc(O)cc3)C2=O)ccc1C#N (racemic)	96%	51%	
Cc1c(N2C(=O)N(C)C(C)(c3ccc(O)cc3)C2=O)ccc(C#N)c1Cl (racemic)	82%	12%	
CCC(=O)O[C@H]1CC[C@H]2[C@@H]3CCC4=CC(=O)CC[C@]4(C)[C@H]3CC[C@]12C [TESTOSTERONE PROPIONATE]			Activity [3]: 73%; Activity [4]: 0.2 mg/kg; Activity [5]: 130%; Activity [6]: 130%; Activity [7]: 99%; Activity [8]: 0.3 mg/kg
